Results of several laboratories.
Protocols differ between the studies behind these lines.
Target: Focal adhesion kinase 1 (PTK2, Homo sapiens, UniProt Q05397)

SMILES | assay | conditions | remaining binding [%]
COc1cnc(Nc2cccc(S(N)(=O)=O)c2)nc1N1CCN(c2ccccc2)C(=O)C1 | binding, competition with immobilised ligand | 1 µM | 99
O=C(c1ccc(Nc2ncc(Cl)c(-c3ccc(Cl)s3)n2)cc1)N1CCC(N2CCCC2)CC1 | binding, competition with immobilised ligand | 1 µM | 41
C[C@@H]1CN(c2ccc3ncc(-c4ccc5[nH]nc(C6CC6)c5c4)n3n2)C[C@H](C)O1 | binding, competition with immobilised ligand | 0.5 µM | 100
CN(C)c1nccc(-c2cnn3ncccc23)n1 | binding | 1 µM | 79
CC(=O)C1=C(C)N(c2cccc(C(F)(F)F)c2)C(=O)N[C@@H]1c1ccc(C#N)nc1 | cell-free assay, competition with immobilised ligand | 1 µM | 100
O=C(NCCCN1CCOCC1)c1ccc(Nc2nccc(-c3cc4ccccc4s3)n2)cc1 | binding, competition with immobilised ligand | 1 µM | 100
COc1cnc(Nc2cccc(S(N)(=O)=O)c2)nc1N1CCN(c2ccccc2)CC1 | binding, competition with immobilised ligand | 1 µM | 100
c1ccc(N2CCN(Cc3nc4ccccc4[nH]3)CC2)nc1 | binding, competition with immobilised ligand | 1 µM | 86
CN(C)c1ncc(F)c(-c2cnn3ncccc23)n1 | binding | 1 µM | 100
O=C(NS(=O)(=O)c1ccc(NCC2CCOCC2)c([N+](=O)[O-])c1)c1ccc(N2CCN(Cc3ccc(C(F)(F)F)cc3-c3ccc(Cl)cc3)CC2)cc1Oc1cnc2[nH]ccc2c1 | cell-free assay, competition with immobilised ligand | 1 µM | 100
CC(C)(C)c1ccc(-c2nc(CBr)nn2-c2cccc(O)c2)cc1 | cell-free assay, competition with immobilised ligand | 10 µM | 88
O=C(c1ccc(Nc2ncc(Cl)c(-c3cc4ccccc4s3)n2)cc1)N1CCC(N2CCCC2)CC1 | binding, competition with immobilised ligand | 1 µM | 78
N#Cc1ccccc1CSc1nnc2c(n1)[nH]c1ccccc12 | binding, competition with immobilised ligand | 10 µM | 98
CNC(=O)Nc1ccc2c(c1)[C@@]1(CC2)OC(=O)N(CC(=O)N(Cc2ccc(F)cc2)[C@@H](C)C(F)(F)F)C1=O | cell-free assay, competition with immobilised ligand | 1 µM | 100
N[C@H]1CCN(c2nccc(-c3cnn4ncccc34)n2)C1 | binding | 1 µM | 100
c1cncc(-c2cccc(Nc3nccc(NC4CCCCC4)n3)c2)c1 | binding, competition with immobilised ligand | 10 µM | 67
C=CC(=O)N1CCC(C(=O)NCC(=O)N2CCN(c3nc(-c4cnc(N)nc4C(F)F)nc(N4CCOCC4)n3)CC2)CC1 | binding, competition with immobilised ligand | 1 µM | 100
CCS(=O)(=O)c1cc2cc(C[C@@](O)(CC(C)(C)c3ccc(F)cc3C(N)=O)C(F)(F)F)[nH]c2cn1 | cell-free assay, competition with immobilised ligand | 1 µM | 100
O=C(NCC1CCOCC1)c1n[nH]cc1NC(=O)c1c(F)cccc1F | binding, competition with immobilised ligand | 1 µM | 100
COc1cc(-c2cn(C3CCc4ccccc4N(CC(F)(F)F)C3=O)nn2)ccc1-n1ccc(C)n1 (centres unmarked) | cell-free assay, competition with immobilised ligand | 1 µM | 100
C[C@H]1CCN(c2nccc(-c3cnn4ncccc34)n2)C1 | binding | 1 µM | 100
Cc1c(C(=O)O)cc(-c2ccc(C3CCNCC3)cc2)c2ccc(-c3ccc(C(F)(F)F)cc3)cc12 | binding, competition with immobilised ligand | 1 µM | 100
C[C@@H](c1ccc(-n2cnc3c(N)ncnc32)cc1)N1CCc2nn(C)c(Cc3ccccc3)c2C1=O | binding, competition with immobilised ligand | 0.1 µM | 87
